The values that follow come from ChEMBL document CHEMBL4422643, “Physalactone and 4β-Hydroxywithanolide E Isolated from Physalis peruviana Inhibit LPS-Induced Expression of COX-2 and iNOS Accompanied by Abatement of Akt and STAT1” (J Nat Prod, 2019).

The test system of data set [1] is RAW264.7. The data set can be described thus: Antiinflammatory activity against mouse RAW264.7 cells assessed as inhibition of LPS induced iNOS expression preincubated for 30 mins followed by LPS challenge and measured after 16 hrs by Western blot analysis. Type of data set: functional, cell-based. In general terms: A western blot detects proteins with antibodies after separation by electrophoresis.

Data set [2] deals with T1, I-kappa-B kinase (Mus musculus) (UniProt Q60680+O88351+O88522). The data set is described as follows: Effect on IKK-mediated IkappaBalpha degradation in LPS-stimulated mouse RAW264.7 cells at 40 uM preincubated for 30 mins followed by LPS-stimulation and measured after 10 mins by Western blot analysis. Type of data set: cell-based. In a few lines:
(§1)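 RAW 264.7 cells were pretreated 30 min with compound (5 or 40 μM), then given LPS 1 μg/mL for several time points. Western blots of whole-cell lysates probed IκBα, total and Ser473-phospho Akt, and total and Tyr701-phospho STAT1, with GAPDH as loading reference. Detection used HRP chemiluminescence.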

In data set [3] the test system is RAW264.7. The data set can be described thus: Effect on total STAT1 expression in LPS-stimulated mouse RAW264.7 cells at 40 uM preincubated for 30 mins followed by LPS-stimulation and measured up to 240 mins by Western blot analysis. Particulars: raw264.7, 4 h. Type of data set: ADME, cell-based. In short, it runs like this:
as §1

For data set [4], the target named is T2, Signal transducer and activator of transcription 1 (Mus musculus) (UniProt P42225).
T2 sequence (whole entry): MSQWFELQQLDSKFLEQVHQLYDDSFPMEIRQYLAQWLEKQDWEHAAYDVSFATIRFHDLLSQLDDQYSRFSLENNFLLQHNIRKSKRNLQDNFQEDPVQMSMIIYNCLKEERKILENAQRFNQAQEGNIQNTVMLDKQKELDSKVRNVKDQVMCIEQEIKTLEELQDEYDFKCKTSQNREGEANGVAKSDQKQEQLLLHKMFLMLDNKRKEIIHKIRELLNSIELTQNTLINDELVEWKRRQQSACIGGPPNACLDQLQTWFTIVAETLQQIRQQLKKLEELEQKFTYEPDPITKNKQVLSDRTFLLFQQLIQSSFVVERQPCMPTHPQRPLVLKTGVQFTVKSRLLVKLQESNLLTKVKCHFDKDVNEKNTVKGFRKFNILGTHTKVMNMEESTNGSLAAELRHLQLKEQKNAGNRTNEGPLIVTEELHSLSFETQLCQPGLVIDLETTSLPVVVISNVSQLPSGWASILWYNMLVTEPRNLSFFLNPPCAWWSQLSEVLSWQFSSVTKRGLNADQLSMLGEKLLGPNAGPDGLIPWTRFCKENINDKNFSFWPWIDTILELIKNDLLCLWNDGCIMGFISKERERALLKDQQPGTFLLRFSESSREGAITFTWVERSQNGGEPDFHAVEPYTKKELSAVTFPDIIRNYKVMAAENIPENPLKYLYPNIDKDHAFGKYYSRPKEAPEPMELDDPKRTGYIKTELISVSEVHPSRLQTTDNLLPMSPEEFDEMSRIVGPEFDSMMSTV
The data set is described as follows: Inhibition of LPS-induced STAT1 phosphorylation at Y701 residue in mouse RAW264.7 cells at 40 uM preincubated for 30 mins followed by LPS-stimulation and measured up to 240 mins by Western blot analysis. The class given is cell-based. In short, it runs like this: as §1

The test system of data set [5] is RAW264.7. The data set is described as follows: Antiinflammatory activity against mouse RAW264.7 cells assessed as inhibition of LPS induced iNOS expression at 50 uM preincubated for 30 mins followed by LPS challenge and measured after 16 hrs by Western blot analysis. The class given is functional, cell-based. In a few lines: (§2)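 RAW 264.7 cells in DMEM with 10% heat-inactivated FBS and penicillin/streptomycin at 37 °C, 5% CO2. Cells were pretreated 30 min at 50 μM, then given LPS 1 μg/mL for 16 h. iNOS and COX-2 protein were detected by Western blot (8–12% SDS-PAGE, PVDF, HRP secondary, chemiluminescence imaging), with equal total protein loaded by Bradford assay. n = 3.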

The target in data set [6] is T1, I-kappa-B kinase (Mus musculus). The data set is described as follows: Effect on IKK-mediated IkappaBalpha degradation in LPS-stimulated mouse RAW264.7 cells assessed as IkappaBalpha recovery at 40 uM preincubated for 30 mins followed by LPS-stimulation and measured after 20 to 240 mins by Western blot analysis. The class given is cell-based. In a few lines: as §1

For data set [7], the system named is RAW264.7. The data set is described as follows: Antiinflammatory activity against mouse RAW264.7 cells assessed as inhibition of LPS induced COX2 expression at 50 uM preincubated for 30 mins followed by LPS challenge and measured after 16 hrs by Western blot analysis. The class given is functional, cell-based. In short, it runs like this: as §2
Data set [8] has as its system RAW264.7. The data set can be described thus: Effect on total AKT expression in LPS-stimulated mouse RAW264.7 cells at 40 uM preincubated for 30 mins followed by LPS-stimulation and measured up to 240 mins by Western blot analysis. The class given is ADME, cell-based. Particulars: raw264.7, 4 h. In a few lines: as §1
In data set [9] the test system is RAW264.7. The data set is described as follows: Antiinflammatory activity against mouse RAW264.7 cells assessed as inhibition of LPS-induced nitric oxide production preincubated for 30 mins followed by LPS challenge and measured after 18 hrs by Griess assay. Type of data set: functional, cell-based. In a few lines: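 Macrophages (RAW 264.7, 5 × 10^5/well, 24 h settle) were pretreated 30 min in phenol-red-free medium at 0.128–5.0 or 1.0–40 μM, then given LPS 1 μg/mL for 18 h. Culture-supernatant nitrite was read by Griess reaction, and an IC50 was estimated from the concentration–response. n = 3.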
Background: Nitrite, measured by Griess reagent, commonly stands in for NO production.

For data set [10], the system named is RAW264.7. The data set is described as follows: Antiinflammatory activity against mouse RAW264.7 cells assessed as inhibition of LPS induced COX2 expression preincubated for 30 mins followed by LPS challenge and measured after 16 hrs by Western blot analysis. Type of data set: functional, cell-based.
Data set [11] concerns RAW264.7. The data set is described as follows: Antiinflammatory activity against mouse RAW264.7 cells assessed as inhibition of LPS induced iNOS mRNA expression preincubated for 30 mins followed by LPS challenge and measured after 3 to 12 hrs by SYBR green dye based qRT-PCR analysis. Type of data set: functional, cell-based. In short, it runs like this: (§3)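 RAW 264.7 cells were pretreated 30 min, then given LPS 1 μg/mL for 3, 6, 9 or 12 h. Total RNA went to qRT-PCR with SYBR Green for Nos2/Ptgs2. Values were normalized to β-actin by 2^−ΔΔCT and expressed as fold change versus unstimulated cells. n = 3; means ± SD; significance versus LPS-only at p < 0.05.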
(Quantitative PCR measures a nucleic acid by following its amplification.)

Data set [12] deals with RAC-alpha serine/threonine-protein kinase (Mus musculus) (UniProt P31750). The data set is described as follows: Inhibition of LPS-induced AKT phosphorylation at S473 residue in mouse RAW264.7 cells at 40 uM preincubated for 30 mins followed by LPS-stimulation and measured up to 240 mins by Western blot analysis. The class given is cell-based. In a few lines:
as §1

The test system of data set [13] is RAW264.7. The data set is described as follows: Antiinflammatory activity against mouse RAW264.7 cells assessed as inhibition of LPS induced COX2 mRNA expression preincubated for 30 mins followed by LPS challenge and measured after 3 to 12 hrs by SYBR green dye based qRT-PCR analysis. The class given is functional, cell-based. In short, it runs like this: as §3

Data set [14] can be described thus: Effect on SAPK/JNK1/2 phosphorylation at T183/Y185 residues in mouse RAW264.7 cells at 40 uM measured after 30 mins by Western blot analysis. The class given is ADME, cell-based. Particulars: raw264.7, 0.5 h.
Data set [15] deals with RAW264.7. The data set is described as follows: Antiinflammatory activity against mouse RAW264.7 cells assessed as inhibition of LPS-induced nitric oxide production by measuring nitrite levels at 50 uM preincubated for 30 mins followed by LPS challenge and measured after 16 hrs by Griess assay (reference value: 32.4 +/- 0.9 uM). The class given is functional.
Data set [16] deals with T1, I-kappa-B kinase (Mus musculus). The data set can be described thus: Effect on IKK-mediated IkappaBalpha degradation in LPS-stimulated mouse RAW264.7 cells assessed as IkappaBalpha recovery at 5 uM preincubated for 30 mins followed by LPS-stimulation and measured after 20 to 240 mins by Western blot analysis. The class given is cell-based. In a few lines:
as §1

Data set [17] deals with RAW264.7. The data set is described as follows: Effect on total STAT1 expression in LPS-stimulated mouse RAW264.7 cells at 5 uM preincubated for 30 mins followed by LPS-stimulation and measured up to 240 mins by Western blot analysis. The following applies: raw264.7, 4 h. Type of data set: ADME, cell-based. In short, it runs like this:
as §1

Data set [18] deals with T2, Signal transducer and activator of transcription 1 (Mus musculus). The data set is described as follows: Inhibition of LPS-induced STAT1 phosphorylation at Y701 residue in mouse RAW264.7 cells at 5 uM preincubated for 30 mins followed by LPS-stimulation and measured up to 240 mins by Western blot analysis. The class given is cell-based. In short, it runs like this:
as §1

Data set [19] is described as follows: Effect on SAPK/JNK1/2 phosphorylation at T183/Y185 residues in mouse RAW264.7 cells at 5 uM measured after 30 mins by Western blot analysis. The class given is ADME, cell-based. Particulars: raw264.7, 0.5 h.
Data set [20] deals with RAC-alpha serine/threonine-protein kinase (Mus musculus) (UniProt P31750). The data set is described as follows: Inhibition of LPS-induced AKT phosphorylation at S473 residue in mouse RAW264.7 cells at 5 uM preincubated for 30 mins followed by LPS-stimulation and measured up to 240 mins by Western blot analysis. The class given is cell-based. In a few lines:
as §1

For data set [21], the target named is T1, I-kappa-B kinase (Mus musculus). The data set is described as follows: Effect on IKK-mediated IkappaBalpha degradation in LPS-stimulated mouse RAW264.7 cells at 5 uM preincubated for 30 mins followed by LPS-stimulation and measured after 10 mins by Western blot analysis. The class given is cell-based. In short, it runs like this: as §1
Data set [22] relates to RAW264.7. The data set can be described thus: Effect on total AKT expression in LPS-stimulated mouse RAW264.7 cells at 5 uM preincubated for 30 mins followed by LPS-stimulation and measured up to 240 mins by Western blot analysis. Type of data set: ADME, cell-based. The following applies: raw264.7, 4 h. In a few lines:
as §1

Active and inactive are the calls of the source. The rule behind the calls is not given here.

Sequence of RAC-alpha serine/threonine-protein kinase (Mus musculus) (P31750 whole entry): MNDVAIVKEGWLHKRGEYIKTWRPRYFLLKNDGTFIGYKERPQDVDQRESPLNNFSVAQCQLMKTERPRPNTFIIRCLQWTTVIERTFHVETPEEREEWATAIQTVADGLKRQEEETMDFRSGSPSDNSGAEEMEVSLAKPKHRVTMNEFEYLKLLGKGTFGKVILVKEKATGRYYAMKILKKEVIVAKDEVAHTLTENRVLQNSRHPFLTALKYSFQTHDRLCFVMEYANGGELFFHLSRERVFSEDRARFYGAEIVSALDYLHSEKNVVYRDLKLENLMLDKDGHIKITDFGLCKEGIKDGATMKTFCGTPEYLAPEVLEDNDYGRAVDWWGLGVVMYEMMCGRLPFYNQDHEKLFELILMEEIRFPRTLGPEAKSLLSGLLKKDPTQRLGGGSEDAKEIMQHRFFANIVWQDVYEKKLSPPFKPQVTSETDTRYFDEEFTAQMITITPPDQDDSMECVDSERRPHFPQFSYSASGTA

As for `CO[C@H]1CC(=O)[C@]2(C)[C@H]3CC[C@]4(C)[C@](O)([C@@](C)(O)[C@H]5CC(C)=C(C)C(=O)O5)CC[C@@]4(O)[C@@H]3C[C@H]3O[C@]32[C@H]1O`, the inhibition result with RAW264.7 [1], in the data set with RAW264.7 [10], in the data set on RAW264.7 [11] and in the data set with RAW264.7 [13] was “Dose-dependent effect” throughout. The outcome in data set [2] and in [6] was inactive. In addition, the Activity result in the data set on RAW264.7 [3] is “Non-Toxic”; in the data set on RAW264.7 [8], “Non-Toxic”; in data set [14] it was “Not Active”; in the data set on RAW264.7 [15] it was 1.1 µM. Further, the inhibition entry (in data set [4]; in the data set with RAW264.7 [5]; with RAW264.7 [7]; in [12]) was “Active” throughout. Also, the 50% inhibitory concentration (IC50) (in general, the concentration at which inhibition is half-maximal) in the data set with RAW264.7 [9] stood at 13.8 µM.

Turning to `CC1=C(C)C(=O)O[C@@H]([C@](C)(O)[C@]2(O)CC[C@@]3(O)[C@@H]4C[C@H]5O[C@]56[C@@H](O)C=CC(=O)[C@]6(C)[C@H]4CC[C@]23C)C1`, the outcome in data set [16] and in [21] was inactive. Also, the inhibition entry with RAW264.7 [1], in the data set on RAW264.7 [10], in the data set with RAW264.7 [11] and in the data set with RAW264.7 [13] was “Dose-dependent effect” in each case. The Activity entry is “Non-Toxic” in the data set on RAW264.7 [17], “Not Active” in [19], 0.9 µM with RAW264.7 [15] and “Non-Toxic” with RAW264.7 [22]. Further, the inhibition result (in the data set on RAW264.7 [5]; in [18]; with RAW264.7 [7]; in [20]) was “Active” throughout. Besides, the IC50 with RAW264.7 [9] is 1.8 µM.
